In the library only some 3.5% were active in any assay of this set; here they are far more common.
RGS4 inh: RGS4 inhibitors, primary screen, cell-based, HEK293 M3R inducible RGS4, calcium flux | Fluo-4 calcium flux; stronger effect = higher value; triggered by carbachol at its EC20 | B-score at 10 µM | 0.45% of 310,000 active | AID 463165, 2010;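 active = B-score, a plate-corrected calcium signal, over three deviations above library mean, with baseline fluorescence within five deviations of library mean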;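 also: RGS4 expression induced by doxycycline in cells with stable M3 receptor; B-score is computed from the integrated fluorescence ratio over baseline after carbachol; higher B-score means a larger calcium signal and so more RGS4 inhibition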
Target sequence (P49798 whole entry, looked up): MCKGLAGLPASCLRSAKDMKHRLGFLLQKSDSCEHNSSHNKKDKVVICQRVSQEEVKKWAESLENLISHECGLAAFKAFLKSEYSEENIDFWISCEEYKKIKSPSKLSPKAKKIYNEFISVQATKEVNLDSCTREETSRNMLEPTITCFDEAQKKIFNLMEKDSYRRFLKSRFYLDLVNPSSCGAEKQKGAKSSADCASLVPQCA
RGS4 pot: RGS4 potentiators or activators, primary screen, cell-based, HEK293 M3R inducible RGS4, calcium flux; carbachol calcium flux Fluo4; stronger effect = lower value; B-score at 10 µM; 0.92% of 310,000 active;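 active = B-score of the integrated calcium signal more than 4 SD below the library mean, with starting fluorescence not abnormally high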;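 also: negative B-score means reduced calcium response which marks RGS4 activation or potentiation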
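Test system: HEK293 cells with stable M3R and inducible RGS4; also added: carbachol at ECmax as muscarinic agonist stimulus; schedule: dye loading 30 min 37 °C, buffer rest 30 min RT; technique: kinetic calcium fluorescence imaging with Fluo4-AM dye, 2 µM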
MrgX1 agonist: agonists of human MrgX1 receptor, primary screen, HEK293 cells, Fluo-4 calcium flux; AID 588627, 2011; Mas-related G-protein coupled receptor member X1 (Homo sapiens), Q96LB2; Fluo-4 calcium fluorescence, agonist mode; stronger effect = higher value; 0.44% of 310,000 active; B-score at 10 µM;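 active = calcium response B-score plate-corrected fluorescence ratio at least 3 library SD, with starting fluorescence B-score inside 5 SD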
Target sequence (Q96LB2 whole entry, looked up): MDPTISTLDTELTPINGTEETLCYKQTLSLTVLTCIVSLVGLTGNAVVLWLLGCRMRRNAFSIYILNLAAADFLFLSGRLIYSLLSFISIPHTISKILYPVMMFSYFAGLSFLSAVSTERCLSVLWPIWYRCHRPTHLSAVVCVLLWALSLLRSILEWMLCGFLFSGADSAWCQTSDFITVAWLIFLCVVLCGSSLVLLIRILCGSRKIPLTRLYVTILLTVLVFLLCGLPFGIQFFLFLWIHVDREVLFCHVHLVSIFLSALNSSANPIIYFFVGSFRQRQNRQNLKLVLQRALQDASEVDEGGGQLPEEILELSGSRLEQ
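Assay system: MrgX1-expressing HEK293 cells / Amount: fifteen thousand cells per well / Doses: test compound in the initial addition of three / Timing: cells plated overnight, dye loaded 0.5 h 37 °C, 0.5 h room temperature / Technique: kinetic calcium dye fluorescence, Fluo-4 NW / Control set: positive and negative controls per plate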
MrgX1 antag: antagonists of human MrgX1 receptor, primary screen, HEK293 cells, Fluo-4 calcium flux; Mas-related G-protein coupled receptor member X1 (Homo sapiens), Q96LB2; BAM8-22 antagonism; stronger effect = lower value; B-score at 10 µM; 1.3% of 310,000 active;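 active = calcium-response B-score plate-corrected more than 3 library SD below zero, starting fluorescence within 5 deviations, no agonist response on first addition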;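 also: peak minus trough fluorescence over baseline after final BAM8-22 challenge near maximal dose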
MrgX1 allo act: positive allosteric modulators of MrgX1, primary screen, HEK293 cells, Fluo-4 calcium flux | AID 588675, 2011 | FDSS; stronger effect = higher value | 0.63% of 310,000 active | B-score at 10 µM;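 active = plate-corrected calcium response at least 3 library SD above typical, normal starting fluorescence, not activating the receptor alone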;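 also: compound read alongside a low EC10 to EC30 dose of BAM8-22 agonist; peak minus trough fluorescence over baseline measured at the second addition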
MrgX1 ag reconf: MrgX1 receptor agonists, duplicate retest, confirmation, HEK293 cells, Fluo-4 calcium flux; shares compounds with MrgX1 agonist; Fluo-4 calcium fluorescence, FDSS; activation, % at 10 µM; 78% of 600 active; AID 602412, 2012;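 active = calcium signal rise, corrected for plate position, at least 3 library SD high, with starting brightness within 5 such deviations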
HEK293 Ca flux: nonspecific calcium signal in parental HEK293, confirmation, counter-screen for MrgX1 antagonist project, parental HEK293 cells, Fluo-4 calcium flux; shares compounds with MrgX1 antag; Fluo-4 calcium fluorescence, FDSS; fluorescence ratio F(max-min)/F0 at 10 µM; 2% of 4,000 active;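 active = duplicate-averaged calcium fluorescence ratio at least three times the standard deviation of buffer wells, a nonspecific response in parental cells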
HEK293 Ca counter: calcium response in parental HEK293 cells, primary screen, counter-screen for MrgX1 allosteric activator project, cell-based, Fluo-4 calcium flux, duplicate | shares compounds with MrgX1 antag | Fluo-4 fluorescence ratio; stronger effect = higher value | fluorescence ratio F(max-min)/F0 at 10 µM | 0.4% of 4,000 active | AID 624114, 2012;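 active = calcium fluorescence ratio, averaged over duplicates, at least 3 SD of the buffer-well ratio, meaning a nonspecific response in receptor-free cells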;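 also: untransfected parental HEK293 lacking MrgX1 used as counterscreen for MrgX1 allosteric activators; fluorescence change taken during the second addition on a kinetic imager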
HEK293 Ca cntr2: calcium response in parental HEK293 cells, primary screen, counter-screen for MrgX1 agonist project, cell-based, Fluo-4 calcium flux, duplicate, agonist mode | shares compounds with MrgX1 antag | Fluo-4 calcium fluorescence (FDSS); stronger effect = higher value | fluorescence ratio F(max-min)/F0 at 10 µM | 8.7% of 4,000 active | AID 624115, 2012;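 active = calcium fluorescence ratio at least three times the spread of buffer wells, meaning a non-specific response in parental cells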
Hits are given with their value.

For Cc1ccc(CNC(=O)C2CCC(=O)N(C3CC3)C2)cc1 (configuration not stated) the results were RGS4 inh inactive, RGS4 pot inactive, MrgX1 agonist inactive, MrgX1 antag inactive and MrgX1 allo act inactive.
`Cc1cc2nc(C(C)(C)C)cc(N)n2n1` gave RGS4 inh inactive, RGS4 pot inactive, MrgX1 agonist inactive, MrgX1 antag inactive and MrgX1 allo act inactive.
Screening CC(OC(=O)CCCN=C1NS(=O)(=O)c2ccccc21)C(=O)Nc1ccccc1F (configuration not stated) returned RGS4 inh inactive, RGS4 pot inactive, MrgX1 agonist inactive, MrgX1 antag inactive and MrgX1 allo act inactive.
`CN1CCc2c(sc3c2C(=O)NC(c2ccc(-c4ccc(Cl)cc4)o2)N3)C1` (configuration not stated) gave RGS4 inh inactive, RGS4 pot inactive, MrgX1 agonist 31, MrgX1 antag inactive, MrgX1 allo act inactive, MrgX1 ag reconf inactive, HEK293 Ca flux inactive, HEK293 Ca counter inactive and HEK293 Ca cntr2 inactive.
`C=C(C)Cn1c(-c2ccccc2)nc2ccccc21` gave RGS4 inh inactive, RGS4 pot inactive, MrgX1 agonist 31, MrgX1 antag inactive, MrgX1 allo act inactive, MrgX1 ag reconf 131%, HEK293 Ca flux inactive, HEK293 Ca counter inactive and HEK293 Ca cntr2 inactive.
For CCc1cccc(C)c1NC(=S)N1CCCCC1c1cccnc1 (configuration not stated) the results were RGS4 inh inactive, RGS4 pot inactive, MrgX1 agonist 28, MrgX1 antag inactive, MrgX1 allo act inactive, MrgX1 ag reconf 100%, HEK293 Ca flux inactive, HEK293 Ca counter inactive and HEK293 Ca cntr2 48.
For O=C(NCC1CCCN1S(=O)(=O)c1cccs1)c1ccccc1F (configuration not stated) the results were RGS4 inh inactive, RGS4 pot inactive, MrgX1 agonist inactive, MrgX1 antag inactive and MrgX1 allo act inactive.
`CN(C)CCOc1ccc2c(c1)Sc1ccccc1CC2=O` gave RGS4 inh inactive, RGS4 pot inactive, MrgX1 agonist 55, MrgX1 antag inactive, MrgX1 allo act inactive, MrgX1 ag reconf inactive, HEK293 Ca flux inactive, HEK293 Ca counter inactive and HEK293 Ca cntr2 inactive.
`CC(C)(C)C(=O)NC(=S)NNC(=O)c1sc2ccccc2c1Cl` gave RGS4 inh inactive, RGS4 pot inactive, MrgX1 agonist 142, MrgX1 antag inactive, MrgX1 allo act inactive, MrgX1 ag reconf 917%, HEK293 Ca flux inactive, HEK293 Ca counter inactive and HEK293 Ca cntr2 177.
Screening Cc1ccccc1-c1c(C)oc2cc(O)ccc2c1=O returned RGS4 inh inactive, RGS4 pot inactive, MrgX1 agonist inactive, MrgX1 antag inactive and MrgX1 allo act inactive.
`O=C(N/N=C/c1ccc2c(c1)OCO2)C(=O)Nc1ccc2ccccc2c1` gave RGS4 inh inactive, RGS4 pot inactive, MrgX1 agonist inactive, MrgX1 antag inactive and MrgX1 allo act inactive.
Screening O=C1Nc2ccccc2C(=O)C1(Cl)Cc1ccccc1 (configuration not stated) returned RGS4 inh inactive, RGS4 pot inactive, MrgX1 agonist 32, MrgX1 antag inactive, MrgX1 allo act inactive, MrgX1 ag reconf 199%, HEK293 Ca flux inactive, HEK293 Ca counter inactive and HEK293 Ca cntr2 inactive.
`CC1CN(Cc2ccccc2)c2ccccc2NC1=S` (configuration not stated) gave RGS4 inh inactive, RGS4 pot inactive, MrgX1 agonist inactive, MrgX1 antag inactive and MrgX1 allo act inactive.
Screening COC(=O)c1ccccc1NC(=O)CCCCCn1nnc2ccccc2c1=O returned RGS4 inh inactive, RGS4 pot inactive, MrgX1 agonist inactive, MrgX1 antag inactive and MrgX1 allo act inactive.
`Cc1ccc(-c2csc3ncn(CC(=O)N4CCOCC4)c(=O)c23)cc1C` gave RGS4 inh inactive, RGS4 pot inactive, MrgX1 agonist 32, MrgX1 antag inactive, MrgX1 allo act inactive, MrgX1 ag reconf 135%, HEK293 Ca flux inactive, HEK293 Ca counter inactive and HEK293 Ca cntr2 inactive.
Screening COc1ccccc1C1CCN(C(=O)c2ccc(C(C)(C)C)cc2)CC1 returned RGS4 inh inactive, RGS4 pot inactive, MrgX1 agonist inactive, MrgX1 antag inactive and MrgX1 allo act inactive.
`Cc1c(C(=O)NC2CCCCC2C)oc2ccccc12` (configuration not stated) gave RGS4 inh inactive, RGS4 pot inactive, MrgX1 agonist inactive, MrgX1 antag inactive and MrgX1 allo act inactive.
`Cc1ccc(SCc2[nH]nc3c2C(c2ccco2)C(C#N)=C(N)O3)cc1` (configuration not stated) gave RGS4 inh inactive, RGS4 pot inactive, MrgX1 agonist 40, MrgX1 antag inactive, MrgX1 allo act inactive, MrgX1 ag reconf 161%, HEK293 Ca flux inactive, HEK293 Ca counter inactive and HEK293 Ca cntr2 inactive.
For CC(C)N1CCc2c(sc(NC(=O)c3ccc(C(=O)c4ccccc4)cc3)c2C(N)=O)C1 the results were RGS4 inh inactive, RGS4 pot inactive, MrgX1 agonist 36, MrgX1 antag inactive, MrgX1 allo act inactive, MrgX1 ag reconf inactive, HEK293 Ca flux inactive, HEK293 Ca counter inactive and HEK293 Ca cntr2 inactive.
O=C1CC(O)(C(F)(F)F)Oc2c1ccc1ccccc21 (configuration not stated) was read as RGS4 inh inactive, RGS4 pot inactive, MrgX1 agonist 90, MrgX1 antag inactive, MrgX1 allo act inactive, MrgX1 ag reconf 565%, HEK293 Ca flux inactive, HEK293 Ca counter inactive and HEK293 Ca cntr2 103.
N#C/C(=N\Nc1cccc(C(F)(F)F)c1)C(=O)c1ccsc1 was read as RGS4 inh inactive, RGS4 pot inactive, MrgX1 agonist inactive, MrgX1 antag inactive and MrgX1 allo act inactive.
COc1cc2c(cc1OC)C(c1ccccc1C(F)(F)F)CC(=O)N2 (configuration not stated) was read as RGS4 inh inactive, RGS4 pot inactive, MrgX1 agonist 29, MrgX1 antag inactive, MrgX1 allo act inactive, MrgX1 ag reconf inactive, HEK293 Ca flux inactive, HEK293 Ca counter inactive and HEK293 Ca cntr2 inactive.

Bioassay records (PubChem BioAssay)
